Measured values taken from the M2OR odorant receptor database.

Tests used:
Conditions in all cases: stereoisomer not certain
UniProt Q8VF52 = target: T1, UniProt Q8VF52
T1 sequence (whole entry): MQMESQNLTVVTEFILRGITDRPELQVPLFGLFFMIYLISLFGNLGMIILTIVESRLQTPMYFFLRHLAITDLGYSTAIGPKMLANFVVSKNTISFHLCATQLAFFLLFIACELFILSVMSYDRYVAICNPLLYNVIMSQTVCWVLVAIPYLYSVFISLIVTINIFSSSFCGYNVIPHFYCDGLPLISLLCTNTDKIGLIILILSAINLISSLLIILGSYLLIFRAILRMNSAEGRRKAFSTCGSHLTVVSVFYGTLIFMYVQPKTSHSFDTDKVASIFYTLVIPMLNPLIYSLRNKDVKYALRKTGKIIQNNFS
Outline: (§1)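 Whether a receptor–molecule pair is responsive (active) rests on the original authors' judgment that its measured signal was statistically different from baseline. Pairs without that judgment are non-responsive (inactive). Sources used varied assay methods, commonly transient luciferase assays in mammalian cell lines.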

UniProt Q8VFG6 = target: T2, UniProt Q8VFG6
T2 sequence (whole entry): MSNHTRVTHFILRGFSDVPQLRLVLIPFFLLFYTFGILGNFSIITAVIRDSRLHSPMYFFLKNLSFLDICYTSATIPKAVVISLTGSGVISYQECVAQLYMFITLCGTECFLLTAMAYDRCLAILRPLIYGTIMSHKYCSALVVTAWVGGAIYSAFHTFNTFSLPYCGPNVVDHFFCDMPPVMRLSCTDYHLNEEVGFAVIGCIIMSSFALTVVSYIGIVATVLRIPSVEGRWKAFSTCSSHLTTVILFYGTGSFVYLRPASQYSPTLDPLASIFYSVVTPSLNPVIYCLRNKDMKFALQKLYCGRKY
Outline: as §1

UniProt Q8VFZ6 = target: T3, UniProt Q8VFZ6
T3 sequence (whole entry): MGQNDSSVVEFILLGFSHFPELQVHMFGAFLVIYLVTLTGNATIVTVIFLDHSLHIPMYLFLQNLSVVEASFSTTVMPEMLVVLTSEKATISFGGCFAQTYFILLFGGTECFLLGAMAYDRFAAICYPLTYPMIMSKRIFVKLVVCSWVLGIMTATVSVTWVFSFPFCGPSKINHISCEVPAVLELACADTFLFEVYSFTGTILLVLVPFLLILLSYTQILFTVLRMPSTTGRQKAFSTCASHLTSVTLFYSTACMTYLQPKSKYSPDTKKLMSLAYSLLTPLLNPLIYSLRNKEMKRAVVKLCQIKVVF
Outline: as §1

UniProt Q8VG01 = target: T4, UniProt Q8VG01
T4 sequence (whole entry): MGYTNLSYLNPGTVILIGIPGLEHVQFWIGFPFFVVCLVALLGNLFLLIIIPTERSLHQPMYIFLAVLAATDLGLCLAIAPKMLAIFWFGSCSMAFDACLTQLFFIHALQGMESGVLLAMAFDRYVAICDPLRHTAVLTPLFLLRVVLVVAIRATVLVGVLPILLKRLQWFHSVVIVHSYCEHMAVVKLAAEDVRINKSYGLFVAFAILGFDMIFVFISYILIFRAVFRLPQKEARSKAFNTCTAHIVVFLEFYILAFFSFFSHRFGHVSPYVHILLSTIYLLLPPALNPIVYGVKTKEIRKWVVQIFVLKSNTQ
Outline: as §1

UniProt Q8VG22 = target: T5, UniProt Q8VG22
T5 sequence (whole entry): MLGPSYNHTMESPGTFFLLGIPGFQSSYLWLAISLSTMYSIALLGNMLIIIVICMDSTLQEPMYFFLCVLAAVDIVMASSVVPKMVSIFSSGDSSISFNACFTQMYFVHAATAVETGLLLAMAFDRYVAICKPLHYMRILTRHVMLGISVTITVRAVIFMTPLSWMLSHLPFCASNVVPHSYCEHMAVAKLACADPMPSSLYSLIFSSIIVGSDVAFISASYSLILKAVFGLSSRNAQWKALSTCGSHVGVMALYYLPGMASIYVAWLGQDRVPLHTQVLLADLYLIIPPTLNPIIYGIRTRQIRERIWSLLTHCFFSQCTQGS
Outline: as §1

UniProt Q8VG49 = target: T6, UniProt Q8VG49
T6 sequence (whole entry): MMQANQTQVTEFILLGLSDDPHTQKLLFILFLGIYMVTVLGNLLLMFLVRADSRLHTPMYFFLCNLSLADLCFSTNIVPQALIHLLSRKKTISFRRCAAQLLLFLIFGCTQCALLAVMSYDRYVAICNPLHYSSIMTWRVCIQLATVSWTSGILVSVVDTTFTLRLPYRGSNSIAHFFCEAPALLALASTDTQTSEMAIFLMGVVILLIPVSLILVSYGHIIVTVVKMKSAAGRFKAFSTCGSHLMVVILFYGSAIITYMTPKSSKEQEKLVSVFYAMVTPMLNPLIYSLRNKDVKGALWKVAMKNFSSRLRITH
Outline: as §1

UniProt Q8VG77 = target: T7, UniProt Q8VG77
T7 sequence (whole entry): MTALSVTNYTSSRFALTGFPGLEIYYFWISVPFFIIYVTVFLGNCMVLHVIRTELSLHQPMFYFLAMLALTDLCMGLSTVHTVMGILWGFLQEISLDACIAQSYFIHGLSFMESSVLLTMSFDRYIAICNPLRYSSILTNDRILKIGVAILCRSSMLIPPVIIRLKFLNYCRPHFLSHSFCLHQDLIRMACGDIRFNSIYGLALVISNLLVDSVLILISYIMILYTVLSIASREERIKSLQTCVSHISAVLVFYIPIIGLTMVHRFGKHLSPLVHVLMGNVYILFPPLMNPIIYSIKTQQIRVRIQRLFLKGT
Outline: as §1

UniProt Q8VG96 = target: T8, UniProt Q8VG96
T8 sequence (whole entry): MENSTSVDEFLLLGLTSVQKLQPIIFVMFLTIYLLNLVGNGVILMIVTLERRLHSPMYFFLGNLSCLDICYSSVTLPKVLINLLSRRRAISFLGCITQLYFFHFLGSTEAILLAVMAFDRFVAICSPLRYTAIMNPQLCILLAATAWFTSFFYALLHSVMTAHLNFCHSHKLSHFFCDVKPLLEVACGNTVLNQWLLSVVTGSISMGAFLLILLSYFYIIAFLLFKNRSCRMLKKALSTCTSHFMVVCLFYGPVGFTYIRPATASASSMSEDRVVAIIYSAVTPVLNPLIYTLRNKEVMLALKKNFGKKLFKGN
Outline: as §1

UniProt Q8VGC6 = target: T9, UniProt Q8VGC6
T9 sequence (whole entry): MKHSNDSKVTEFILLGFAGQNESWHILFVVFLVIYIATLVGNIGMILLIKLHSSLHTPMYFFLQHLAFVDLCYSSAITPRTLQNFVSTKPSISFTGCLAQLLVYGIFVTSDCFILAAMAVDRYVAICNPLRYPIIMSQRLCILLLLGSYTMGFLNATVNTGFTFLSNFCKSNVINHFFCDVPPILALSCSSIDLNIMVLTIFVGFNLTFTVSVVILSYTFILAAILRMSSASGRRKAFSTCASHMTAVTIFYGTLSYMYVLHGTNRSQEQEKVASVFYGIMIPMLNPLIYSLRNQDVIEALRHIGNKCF
Outline: as §1

UniProt Q8VGD7 = target: T10, UniProt Q8VGD7
T10 sequence (whole entry): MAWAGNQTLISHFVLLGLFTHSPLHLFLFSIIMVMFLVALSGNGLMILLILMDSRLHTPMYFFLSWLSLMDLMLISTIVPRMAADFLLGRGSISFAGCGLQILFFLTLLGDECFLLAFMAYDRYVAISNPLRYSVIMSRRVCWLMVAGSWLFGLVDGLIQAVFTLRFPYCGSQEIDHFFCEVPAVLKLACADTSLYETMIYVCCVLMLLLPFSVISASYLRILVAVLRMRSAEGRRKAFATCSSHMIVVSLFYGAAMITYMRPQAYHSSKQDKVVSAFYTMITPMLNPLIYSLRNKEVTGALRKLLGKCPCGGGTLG
Outline: as §1

UniProt Q8VGH1 = target: T11, UniProt Q8VGH1
T11 sequence (whole entry): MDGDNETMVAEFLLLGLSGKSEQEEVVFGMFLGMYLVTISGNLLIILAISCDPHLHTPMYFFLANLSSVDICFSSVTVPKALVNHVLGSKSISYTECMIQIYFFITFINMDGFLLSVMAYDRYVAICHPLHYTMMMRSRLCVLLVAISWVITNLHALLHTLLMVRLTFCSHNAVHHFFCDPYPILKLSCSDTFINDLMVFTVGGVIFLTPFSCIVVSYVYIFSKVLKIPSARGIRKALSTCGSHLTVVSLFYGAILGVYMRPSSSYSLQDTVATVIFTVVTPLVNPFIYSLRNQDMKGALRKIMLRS
Outline: as §1

UniProt Q8VGJ1 = target: T12, UniProt Q8VGJ1
T12 sequence (whole entry): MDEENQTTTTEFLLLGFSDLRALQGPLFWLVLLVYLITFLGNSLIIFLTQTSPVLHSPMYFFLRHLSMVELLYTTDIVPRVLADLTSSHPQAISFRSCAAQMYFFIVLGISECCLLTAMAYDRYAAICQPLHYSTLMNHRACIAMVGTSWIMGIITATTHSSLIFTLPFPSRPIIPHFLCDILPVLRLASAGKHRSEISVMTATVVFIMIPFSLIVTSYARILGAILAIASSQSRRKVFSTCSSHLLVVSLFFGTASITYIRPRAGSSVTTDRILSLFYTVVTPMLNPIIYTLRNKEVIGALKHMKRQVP
Outline: as §1

Measured: odorant receptor agonist call;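 further: active if original authors judged signal statistically different from baseline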

CCC1CCC(=O)O1 (configuration not stated)
active: UniProt Q8VGC6
inactive: all other assays above
